What was measured:
Type in all cases: functional
[1] = system: MCF7; assay: Cytotoxicity against human MCF7 cells after 48 hrs by SRB assay; conditions: MCF7, 48 h
In short: (§1)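 NCI-60 human tumour cell panel screen, second stage, run by the NCI Developmental Therapeutics Program. Compounds were tested at five concentrations (0.01, 0.1, 1, 10 and 100 μM). Percentage growth was plotted against log10 concentration for each cell line. GI50, TGI and LC50 were taken from these dose-response curves.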

[2] = system: HL-60(TB); assay: Cytotoxicity against human HL-60(TB) cells after 48 hrs by SRB assay; conditions: HL-60, 48 h
In short: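 NCI Developmental Therapeutics Program 60-cell-line screen, second stage: cells exposed to five concentrations (0.01, 0.1, 1, 10 and 100 μM). Growth is plotted against log10 concentration for each line, and GI50, TGI and LC50 are read from the dose-response curves.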

[3] = system: SK-OV-3; assay: Cytotoxicity against human SKOV3 cells after 48 hrs by SRB assay; conditions: SK-OV-3, 48 h
In short: (§2)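 Second-stage NCI-60 panel run by the NCI Developmental Therapeutics Program, covering nine tumour subpanels. Five concentrations were tested: 0.01, 0.1, 1, 10 and 100 μM. Percentage growth at each level was plotted against log10 drug concentration. GI50, TGI and LC50 were read from these dose-response curves. Subpanel MID values were divided into the full-panel MID to give selectivity ratios.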

[4] = system: NCI-H322M; assay: Cytotoxicity against human NCI-H322M cells after 48 hrs by SRB assay; in short: as §2
[5] = system: SK-MEL-2; assay: Cytotoxicity against human SK-MEL-2 cells after 48 hrs by SRB assay; conditions: SK-MEL-2, 48 h; in short: as §2
[6] = system: SF-295; assay: Cytotoxicity against human SF295 cells after 48 hrs by SRB assay; conditions: SF-295, 48 h; in short: as §2
[7] = system: A498; assay: Cytotoxicity against human A498 cells after 48 hrs by SRB assay; conditions: A498, 48 h; in short: as §1
[8] = system: SNB-75; assay: Cytotoxicity against human SNB75 cells after 48 hrs by SRB assay; conditions: SNB-75, 48 h
In short: (§3)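 NCI-60 five-dose study run by NCI DTP at 0.01, 0.1, 1, 10 and 100 µM. Percentage growth at each level was plotted against log10 concentration for each line, and GI50, TGI and LC50 were read from the dose-response curves.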

[9] = system: HCT-15; assay: Cytotoxicity against human HCT15 cells after 48 hrs by SRB assay; conditions: HCT-15, 48 h; in short: as §1
[10] = system: HOP-62; assay: Cytotoxicity against human HOP62 cells after 48 hrs by SRB assay; conditions: HOP-62, 48 h; in short: as §1
[11] = Cytotoxicity against human leukemia cells assessed as growth inhibition after 48 hrs by SRB assay; conditions: Leukemia cell
In short: (§4)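 Values come from the NCI-60 five-dose panel (0.01–100 µM). The subpanel MID is the mean GI50 over the lines of that tumour subpanel. The selectivity ratio is the full-panel MID divided by the subpanel MID; 3–6 is rated moderate and >6 high.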

[12] = system: OVCAR-5; assay: Cytotoxicity against human OVCAR5 cells after 48 hrs by SRB assay; conditions: OVCAR-5, 48 h; in short: as §2
[13] = Cytotoxicity against human colon cancer cells assessed as growth inhibition after 48 hrs by SRB assay; conditions: Cancer cell lines; in short: as §4
[14] = system: RPMI-8226; assay: Cytotoxicity against human RPMI8226 cells after 48 hrs by SRB assay; conditions: RPMI-8226, 48 h; in short: as §2
[15] = system: M14; assay: Cytotoxicity against human M14 cells after 48 hrs by SRB assay; conditions: M14, 48 h; in short: as §1
[16] = system: K562; assay: Cytotoxicity against human K562 cells after 48 hrs by SRB assay; conditions: K562, 48 h; in short: as §1
[17] = system: SK-MEL-28; assay: Cytotoxicity against human SK-MEL-28 cells after 48 hrs by SRB assay; conditions: SK-MEL-28, 48 h; for CC50: read-out: LC50 (the source's name); in short: as §2
[18] = Cytotoxicity against human CNS cancer cells assessed as growth inhibition after 48 hrs by SRB assay; conditions: Cancer cell lines
In short: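 NCI-60 five-dose data (0.01–100 μM) were grouped by tumour subpanel. A subpanel mean (MID) of GI50 was computed for the CNS cancer lines. A selectivity ratio was obtained as full-panel MID divided by subpanel MID: 3–6 counts as moderate, >6 as high.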

[19] = system: NCI-H522; assay: Cytotoxicity against human NCI-H522 cells after 48 hrs by SRB assay; conditions: NCI-H522, 48 h; in short: as §2
[20] = system: SF-539; assay: Cytotoxicity against human SF539 cells after 48 hrs by SRB assay; conditions: SF-539, 48 h; in short: as §2
[21] = system: OVCAR-4; assay: Cytotoxicity against human OVCAR4 cells after 48 hrs by SRB assay; conditions: OVCAR-4, 48 h; in short: as §2
[22] = system: UACC-62; assay: Cytotoxicity against human UACC62 cells after 48 hrs by SRB assay; conditions: UACC-62, 48 h; in short: as §3
[23] = system: HCT-116; assay: Cytotoxicity against human HCT116 cells after 48 hrs by SRB assay; conditions: HCT-116, 48 h; for CC50: read-out: LC50 (the source's name); in short: as §1
[24] = system: BT-549; assay: Cytotoxicity against human BT549 cells after 48 hrs by SRB assay; conditions: BT-549, 48 h; in short: as §1
[25] = system: HOP-92; assay: Cytotoxicity against human HOP92 cells after 48 hrs by SRB assay; conditions: HOP-92, 48 h; in short: as §1
[26] = Cytotoxicity against human EKVX cells after 48 hrs by SRB assay; in short: as §1
[27] = system: COLO 205; assay: Cytotoxicity against human COLO205 cells after 48 hrs by SRB assay; conditions: COLO 205, 48 h; in short: as §1

Work on `O=C1c2ccccc2C(=O)c2c1cc(Sc1ccccc1Br)c1nsnc21` yielded a GI50 [1] of 7.28 µM, an LC50 (concentration killing 50% of cells) [1] of 37.8 µM and a TGI [1] of 16.6 µM. For the same compound, the GI50 [2] was 17.8 µM, the LC50 [2] was over 50 µM and the TGI [2] was over 50 µM. For the same compound, the GI50 [3] was 21 µM, the LC50 [3] was over 50 µM and the TGI [3] was over 50 µM. It also gave a GI50 [4] of over 50 µM, an LC50 (concentration causing 50% net cell kill) [4] of over 50 µM and a TGI [4] of over 50 µM. The GI50 [5] was 13.8 µM, the LC50 [5] was over 50 µM and the TGI [5] was 34.1 µM. The GI50 [6] was 40.6 µM, the LC50 [6] was over 50 µM and the TGI [6] was over 50 µM. The GI50 [7] was 10.7 µM, the LC50 (concentration killing 50% of cells) [7] was over 50 µM and the TGI [7] was over 50 µM. The GI50 [8] was 14.9 µM, the LC50 (concentration killing 50% of cells) [8] was over 50 µM and the TGI [8] was over 50 µM. It also gave a GI50 [9] of 12.3 µM, an LC50 [9] of over 50 µM and a TGI [9] of over 50 µM. For the same compound, the GI50 [10] was 13.3 µM, the LC50 [10] was over 50 µM and the TGI [10] was 30.4 µM. It also gave a GI50 [11] of 12.8 µM, a GI50 [12] of 3.44 µM and an LC50 [12] of over 50 µM. The TGI [12] was over 50 µM, the GI50 [13] was 21.4 µM and the GI50 [14] was 11.3 µM. The LC50 [14] was over 50 µM, the TGI [14] was over 50 µM and the GI50 [15] was 17.4 µM. It also gave an LC50 [15] of over 50 µM, a TGI [15] of over 50 µM and a GI50 [16] of 18.5 µM. The LC50 [16] was over 50 µM, the TGI [16] was over 50 µM and the GI50 [17] was 20.9 µM. For the same compound, the TGI [17] was over 50 µM, the CC50 [17] was over 50 µM and the GI50 [18] was 21.8 µM. For the same compound, the GI50 [19] was 14.9 µM, the LC50 (concentration giving 50% net cell kill) [19] was over 50 µM and the TGI [19] was over 50 µM. The GI50 [20] was 10.3 µM, the LC50 [20] was 40.5 µM and the TGI [20] was 20.5 µM. It also gave a GI50 [21] of 2.78 µM, an LC50 [21] of 30.1 µM and a TGI [21] of 10.1 µM. For the same compound, the GI50 [22] was 12 µM, the LC50 [22] was over 50 µM and the TGI [22] was 40.8 µM. The GI50 [23] was 7.87 µM, the TGI [23] was 19.9 µM and the CC50 [23] was over 50 µM. The GI50 [24] was 20.5 µM, the LC50 [24] was over 50 µM and the TGI [24] was over 50 µM. It also gave a GI50 [25] of 18.4 µM, an LC50 (concentration giving 50% net cell kill) [25] of over 50 µM and a TGI [25] of over 50 µM. For the same compound, the GI50 [26] was over 50 µM, the LC50 [26] was over 50 µM and the TGI [26] was over 50 µM. For the same compound, the GI50 [27] was over 50 µM, the LC50 [27] was over 50 µM and the TGI [27] was over 50 µM.

For `O=C1c2ccccc2C(=O)c2c1cc(Sc1cccc(Cl)c1)c1nsnc21`, the GI50 [1] was 1.3 µM, the LC50 (concentration killing 50% of cells) [1] was 8.78 µM and the TGI [1] was 3.37 µM. For the same compound, the GI50 [2] was 2.51 µM, the LC50 [2] was over 100 µM and the TGI [2] was 6.71 µM. The GI50 [3] was 3.97 µM, the LC50 [3] was 34.8 µM and the TGI [3] was 12.1 µM. The GI50 [4] was 18.6 µM, the LC50 (concentration causing 50% net cell kill) [4] was 61.9 µM and the TGI [4] was 33.9 µM. The GI50 [5] was 2.34 µM, the LC50 [5] was 9.87 µM and the TGI [5] was 4.81 µM. It also gave a GI50 [6] of 7.84 µM, an LC50 [6] of 57.9 µM and a TGI [6] of 22.9 µM. The GI50 [7] was 13 µM, the LC50 (concentration killing 50% of cells) [7] was 6.54 µM and the TGI [7] was 29.2 µM. For the same compound, the GI50 [8] was 1.99 µM, the LC50 (concentration killing 50% of cells) [8] was 23.7 µM and the TGI [8] was 6.23 µM. It also gave a GI50 [9] of 2.71 µM, an LC50 [9] of 47.1 µM and a TGI [9] of 11.3 µM. For the same compound, the GI50 [10] was 1.85 µM, the LC50 [10] was 8.81 µM and the TGI [10] was 4.04 µM. The GI50 [11] was 1.59 µM, the GI50 [12] was 2.74 µM and the LC50 [12] was 68.2 µM. It also gave a TGI [12] of 6.08 µM, a GI50 [13] of 10.5 µM and a GI50 [14] of 1.42 µM. It also gave an LC50 [14] of over 100 µM, a TGI [14] of 6.32 µM and a GI50 [15] of 1.66 µM. For the same compound, the LC50 [15] was 6.94 µM, the TGI [15] was 3.39 µM and the GI50 [16] was 2.41 µM. It also gave an LC50 [16] of over 100 µM, a TGI [16] of 7.27 µM and a GI50 [17] of 1.93 µM. The TGI [17] was 4.19 µM, the CC50 [17] was 9.09 µM and the GI50 [18] was 4.47 µM. It also gave a GI50 [19] of 1.84 µM, an LC50 (concentration giving 50% net cell kill) [19] of 9.91 µM and a TGI [19] of 4.26 µM. The GI50 [20] was 2.19 µM, the LC50 [20] was 7.55 µM and the TGI [20] was 4.07 µM. For the same compound, the GI50 [21] was 0.31 µM, the LC50 [21] was 6.71 µM and the TGI [21] was 0.94 µM. The GI50 [22] was 1.6 µM, the LC50 [22] was 6.54 µM and the TGI [22] was 3.26 µM. The GI50 [23] was 0.44 µM, the TGI [23] was 2.66 µM and the CC50 [23] was 16.3 µM. It also gave a GI50 [24] of 3.27 µM, an LC50 [24] of 40.3 µM and a TGI [24] of 15.1 µM. The GI50 [25] was 2.3 µM, the LC50 (concentration giving 50% net cell kill) [25] was 15.8 µM and the TGI [25] was 5.23 µM. It also gave a GI50 [26] of 16 µM, an LC50 [26] of 55 µM and a TGI [26] of 29.7 µM. It also gave a GI50 [27] of 20 µM, an LC50 [27] of 61.3 µM and a TGI [27] of 35 µM.

Reference: ChEMBL document CHEMBL3621107, “Ring fusion strategy for synthesis and lead optimization of sulfur-substituted anthra[1,2-c][1,2,5]thiadiazole-6,11-dione derivatives as promising scaffold of antitumor agents” (Eur J Med Chem, 2015)
